Screening results as filed in PubChem.
An excerpt weighted towards active compounds, which were near 3.7% of everything screened.
KCNQ1 pot = potentiators or activators of KCNQ1 channel, primary screen, cell-based, thallium flux, high-throughput; B-score at 10 µM; 0.35% of 310,000 active; CHO-K1 KCNQ1, thallium flux FluxOR fluorescence; hits give high values;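 active = fluorescence ratio B-score, a plate-corrected score, at least three library SD, with initial intensity B-score within 5 SD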
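assay system = CHO-K1 cells stably expressing KCNQ1 | medium = assay buffer, equal DMSO in all wells | timing = 37 °C overnight plating, 90-min dark dye load, 20-min compound pretreatment | measured by = kinetic FluxOR thallium fluorescence, 10-s 1-Hz baseline, 110-s post-stimulus read | measure = fluorescence change relative to baseline, converted to B score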
KCNK3 block = human KCNK3 channel inhibitors, primary screen, CHO cells, FluxOR thallium flux, B-score; B-score at 10 µM; 0.84% of 340,000 active; FluxOR fluorescence; hits give low values; Potassium channel subfamily K member 3 (Homo sapiens), O14649;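 active = B-score under library mean minus 4 SD, starting fluorescence ratio at most library mean plus 5 SD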;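 also: more negative B-score means stronger inhibition of thallium flux through KCNK3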
hERG rescue = hERG rescue from dofetilide block, primary screen, cell-based, CHO-hERG, FluxOR thallium flux, dofetilide IC70; Voltage-gated inwardly rectifying potassium channel KCNH2 (Homo sapiens), Q12809; dofetilide IC70 present; activation (rescue from dofetilide block), less the hit threshold, % at 10 µM; 0.51% of 310,000 active; AID 1511, 2009;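 active = activation above the mean of controls blocked by dofetilide plus 5 SD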;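 also: thallium influx through hERG after potassium depolarization seen as dye fluorescence rise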
KCNK9 inh = KCNK9 potassium channel inhibitors, primary screen, HEK293 cells, thallium flux; Potassium channel subfamily K member 9 (Homo sapiens), Q9NPC2; FluxOR thallium flux fluorescence; hits give low values; B-score at 10 µM; 1.2% of 310,000 active;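 active = ratio B-score over 3 SD below the library mean, with starting fluorescence within 5 SD of its mean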;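 also: negative B-score means less thallium flux so channel inhibition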
Target sequence (Q9NPC2 whole entry, looked up): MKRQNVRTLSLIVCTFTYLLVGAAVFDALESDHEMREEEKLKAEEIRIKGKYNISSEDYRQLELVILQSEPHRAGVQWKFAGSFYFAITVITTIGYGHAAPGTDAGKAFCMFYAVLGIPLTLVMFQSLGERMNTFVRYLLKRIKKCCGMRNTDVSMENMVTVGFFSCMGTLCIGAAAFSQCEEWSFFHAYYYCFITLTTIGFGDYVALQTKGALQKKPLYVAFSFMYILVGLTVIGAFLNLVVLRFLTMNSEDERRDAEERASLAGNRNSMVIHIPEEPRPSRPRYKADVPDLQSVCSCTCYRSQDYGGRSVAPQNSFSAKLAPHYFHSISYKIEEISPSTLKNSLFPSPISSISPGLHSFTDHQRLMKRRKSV
Kir21 inh = inhibitors of mouse Kir2.1 inward-rectifier potassium channel | 0.85% of 310,000 active | B-score at 10 µM | HEK293-Kir2.1, FluxOR thallium flux fluorescence; hits give low values;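 active = fluorescence ratio B-score at or below minus 3 SD of library scores, with starting-brightness B-score within 2 SD, cut at about -4.2 in these data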;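 also: channel flux triggered by added potassium and thallium sulfate stimulus; B-score of peak minus minimum fluorescence over baseline after thallium stimulus; more negative B-score means stronger Kir2.1 block with less thallium influx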
KCNQ1 inh = inhibitors of human KCNQ1 channel, primary screen, cell-based, thallium flux, high-throughput; Potassium voltage-gated channel subfamily KQT member 1 (Homo sapiens), P51787; CHO-K1 KCNQ1, FluxOR thallium flux fluorescence; hits give high values; 1.3% of 310,000 active; B-score at 10 µM;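 active = compounds whose thallium flux B-score, printed positive for inhibition, exceeds three library SD while starting fluorescence stays within three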;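 also: channel opened by potassium depolarization with thallium stimulus after 20 min compound exposure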
KCNK9 inh conf = KCNK9 potassium channel inhibitors, confirmation, HEK293 cells, thallium flux, duplicate. shares compounds with KCNK9 inh. FluxOR thallium flux fluorescence. inhibition, % at 10 µM. 43% of 4,900 active;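 active = thallium signal inhibited by more than 5 SD of the compound-free buffer control wells, on both duplicate plates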;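 also: 0% = assay buffer control wells without compound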
Kir2-1 spec = mouse Kir2.1 channel inhibition, confirmation, selectivity assay for KCNK9 modulator project, cell-based, HEK293, thallium flux; shares compounds with KCNK9 inh; Kir2.1 cells, FluxOR thallium flux fluorescence; inhibition, % at 10 µM; 4% of 4,900 active;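 active = thallium signal drop more than 5 SD beyond the mean of the no-compound control wells, seen in both duplicate plates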;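 also: signal is fluorescence rise after thallium addition divided by baseline fluorescence; plate controls were assay buffer only for no effect and full block by chlorpromazine control for full effect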
HEK293 Tl ctr = thallium flux in non-induced HEK293 cells, confirmation, counter-screen for KCNK9 inhibitor project, cell-based, second counter screen, non-induced KCNK9-HEK293. inhibition, % at 10 µM. AID 492997, 2010. 40% of 4,900 active. FluxOR thallium flux. shares compounds with KCNK9 inh;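 active = thallium signal drop beyond 5 SD of the untreated control mean, on both duplicate plates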;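 also: plate controls were buffer only IC0 wells for no effect and SID17386958 at its maximal inhibitory level for full effect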
* marks the source's active call; other numbers are inactive results; i = inactive; nt = not tested or not shown.

SMILES	KCNQ1 pot	KCNK3 block	hERG rescue	KCNK9 inh	Kir21 inh	KCNQ1 inh	KCNK9 inh conf	Kir2-1 spec	HEK293 Tl ctr
COc1ccccc1C/C(N)=N/OC(=O)COc1ccc(C)cc1	i	i	-4	i	1.5	i	nt	nt	nt
C(=N\N(Cc1ccccc1)c1ccccc1)/c1ccco1	i	i	-14	-8.1*	-0.27	i	i	i	42%*
O=C(N1CCCCC1)C1(S(=O)(=O)c2ccccc2)CC=CC1	i	i	1	i	2	i	nt	nt	nt
CCCN(CCC)CCCNC(=O)c1ccc(CS(=O)(=O)c2c(Cl)cccc2Cl)o1	i	i	-4	i	2.5	i	nt	nt	nt
CC(=O)Nc1nc(=S)ss1	i	i	-8	i	-0.1	i	nt	nt	nt
CC1Cc2nc(SCC(=O)Nc3ccc4c(c3)OCO4)n(CCc3ccccc3)c(=O)c2S1 (stereo unspecified)	i	i	-10	-12*	-1.9	i	58%*	i	i
COc1c(CC=C(C)C)cc(C2CC(=O)c3c(O)cc(O)cc3O2)c(CC=C(C)C)c1O (stereo unspecified)	i	nt	-5	-11*	0.01	i	67%*	i	50%*
CN(C)c1ccc(C(C(=O)NCc2ccccc2)N(Cc2ccco2)C(=O)c2snc(C(N)=O)c2N)cc1 (stereo unspecified)	i	i	-14	i	1.6	i	nt	nt	nt
COc1ccc(-c2noc(C3CCCN(S(=O)(=O)c4cccc(Cl)c4)C3)n2)cc1OC (stereo unspecified)	i	i	-12	-8.1*	1.5	i	i	i	26%*
O=C(Nc1cc([N+](=O)[O-])ccc1N1CCCC1)c1cccs1	i	i	-5	i	1.2	i	nt	nt	nt
COC(=O)c1cc(CN2CCN(c3ccccc3C)CC2)ccc1O	i	i	-15	i	-1.2	i	i	i	i
Cc1ccc(NC(=O)N(Cc2cccnc2)Cc2ccco2)cc1C	i	i	-16	i	-1.8	i	nt	nt	nt
Cc1onc(-c2ccccc2)c1C(=O)NCC(=O)Nc1cc(Cl)ccc1Cl	nt	i	nt	nt	nt	nt	nt	nt	nt
Cc1ccc(Cl)cc1N(Cc1ccc(C(=O)NCc2cccnc2)cc1)S(=O)(=O)c1ccccc1	i	i	-8	-8.3*	1.2	i	i	i	i
O=C(NCC[C@@H]1C[C@@H]2C=C[C@H]1C2)c1cc(COc2ccc(F)cc2F)on1	i	i	-8	-21*	0	i	40%*	i	38%*
CN(C)c1ccc(N=Cc2ccco2)cc1	nt	i	nt	nt	nt	nt	nt	nt	nt
CC1CC(C)CN(C(=O)c2ccc(S(=O)(=O)N3CC(C)CC(C)C3)cc2)C1 (stereo unspecified)	i	i	-6	i	-0.82	i	i	i	i
O=C(O)c1cccnc1SCC(=O)N1CCCc2ccccc21	i	i	-5	i	0.03	i	nt	nt	nt
Cc1ccc2oc(C(=O)N(Cc3ccccc3)C3CCS(=O)(=O)C3)c(C)c2c1 (stereo unspecified)	i	i	0	i	5.9e-16	i	nt	nt	nt
O=C(CS(=O)(=O)c1cn(CC(=O)N2CCOCC2)c2ccccc12)Nc1ccccc1F	i	i	-6	i	0.93	i	nt	nt	nt
COC(=O)c1sccc1NC(=S)N1CC(C)CC(C)C1 (stereo unspecified)	i	i	-1	i	0	i	i	i	28%*
COc1cccc(CC2(CO)CCCN(Cc3sc(N4CCCC4)nc3Cl)C2)c1 (stereo unspecified)	i	i	-13	i	-1.3	i	i	i	i
COc1ccccc1C(=O)NCCC(=O)Nc1cccc(S(=O)(=O)N2CCCC2)c1	nt	i	nt	nt	nt	nt	nt	nt	nt
CC(CCc1ccccc1)NC(=O)CCCn1ncn2c(cc3occc32)c1=O (stereo unspecified)	i	i	-7	i	1.6	i	nt	nt	nt
CCC(C)N(C(=O)Cn1nnc2ccccc21)C(C(=O)Nc1ccc(F)cc1)c1cccc(OC)c1 (stereo unspecified)	i	i	-4	-9.2*	1.3	i	36%*	i	i
SMILES	KCNQ1 pot	KCNK3 block	hERG rescue	KCNK9 inh	Kir21 inh	KCNQ1 inh	KCNK9 inh conf	Kir2-1 spec	HEK293 Tl ctr
CCCCn1c(N)c(N(CC(C)C)C(=O)CSC(C)C(=O)Nc2cc(C)on2)c(=O)[nH]c1=O (stereo unspecified)	i	i	-15	i	0.42	i	nt	nt	nt
CNC(=S)NNC(=O)c1sc(-c2cc(C)on2)nc1C	i	i	-8	i	-0.38	i	nt	nt	nt
Cc1ccc(-c2nc(C3CCN(S(=O)(=O)c4ccc(C(C)(C)C)cc4)CC3)no2)cc1	i	i	-7	i	0.54	i	i	i	i
O=C(O)c1ccc(NS(=O)(=O)c2ccc(Cl)c(C(=O)Nc3ccccc3[N+](=O)[O-])c2)cc1	i	i	-10	i	0.71	i	nt	nt	nt
Cc1cccc(-c2onc3ccc(C(=O)/C=C/N(C)C)cc23)c1	i	i	-2	i	-0.12	i	i	i	i
CCOc1cc(/C=C2\C(=N)N3N=CSC3=NC2=O)ccc1OS(=O)(=O)c1ccccc1	i	i	-32	i	-5*	i	i	i	i
CCc1nc2ccccc2nc1N1CCN(S(=O)(=O)c2c(C)cc(Cl)cc2C)CC1	i	i	-10	i	1.1	i	i	i	i
S=c1[nH]cc(Cc2ccccc2)s1	i	i	4	i	0.04	i	nt	nt	nt
COc1ccc(C(=O)C2CCCN(C(=O)c3cccnc3OC)C2)c(C)c1 (stereo unspecified)	i	i	-12	i	2.5	i	i	i	i
